# PubChem BioAssay
# Values joined by “and” are separate entries in the source; they are usually repeats but may differ in a detail not shown here. Equal values may be shown once. Active and inactive are the calls of the source.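 The calls were made as follows, unless noted: active = inhibition at or above 50% relative to wild type and mutant plate controls; inactive = inhibition below 50%.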
# Target: Muscarinic acetylcholine receptor M4 (Homo sapiens) (UniProt P08173)
# Assay: M4-linked GIRK flux change, two-sided – cell-based, HEK293 M4/GIRK, thallium flux, BTC-AM, M4 allosteric agonist project, primary screen (AID 625;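 active = fluorescence slope after compound addition differing from the mean of all tested samples at 99.7% confidence, mostly higher but some lower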;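 also: thallium influx through GIRK channels coupled to M4 in HEK293 cells with BTC-AM dye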)
# Conditions: at 10 µM, actives lie on both sides
# Summary of the method: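 System: HEK293 cells with M4 receptor and GIRK channels | Incubation: Cells overnight at 37 °C, BTC-AM loading 1 h, reads 2 min total | Technique: Kinetic BTC-AM fluorescence sampled at 1 Hz, 10 s pre-addition baseline | Measure: Post-addition slope, 15–24 s, of baseline-normalized fluorescence | Control set: Carbachol positive, DMSO negative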
# Chain of Muscarinic acetylcholine receptor M4 (Homo sapiens) (P08173 whole entry, looked up): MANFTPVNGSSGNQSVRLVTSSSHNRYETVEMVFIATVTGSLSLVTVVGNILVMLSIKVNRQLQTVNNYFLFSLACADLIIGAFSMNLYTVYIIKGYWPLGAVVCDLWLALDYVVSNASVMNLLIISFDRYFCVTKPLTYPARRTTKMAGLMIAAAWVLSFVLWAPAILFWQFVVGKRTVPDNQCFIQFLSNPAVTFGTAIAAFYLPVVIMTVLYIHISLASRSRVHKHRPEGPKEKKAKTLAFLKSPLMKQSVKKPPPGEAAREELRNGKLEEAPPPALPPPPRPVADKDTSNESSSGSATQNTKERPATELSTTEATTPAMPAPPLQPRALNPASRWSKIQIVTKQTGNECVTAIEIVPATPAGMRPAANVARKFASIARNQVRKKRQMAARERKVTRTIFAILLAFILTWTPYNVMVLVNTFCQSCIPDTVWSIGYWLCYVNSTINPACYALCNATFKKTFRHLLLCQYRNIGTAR
row,SMILES,fluorescence slope
1,C=CCSc1nnc2n(CCc3ccccc3)c(=O)c3c4c(sc3n12)COC(C)(C)C4,0.0058 (inactive)
2,CCOC(=O)Cc1nnc(Nc2cccc(O)c2)c2ccccc12,0.0057 (inactive)
3,COc1ccc(CNc2oc(COc3ccccc3Cl)nc2C#N)cc1,0.0036 (inactive)
4,CC(NC(=O)NCCCC(=O)O)(C(F)(F)F)C(F)(F)F,0.00478 (inactive)
5,CC(NC(=O)Nc1nccs1)(C(F)(F)F)C(F)(F)F,0.00776 (inactive)
6,C=C(C)C1Cc2c(C)nn(-c3nc(C)cc(C)n3)c2C1 (configuration not stated),0.00615 (inactive)
7,COC(=O)c1cc(Br)c(=O)n(-c2nccs2)c1,0.00469 (inactive)
8,Cc1ccc(NC(=O)CSC2=C(C#N)C(c3ccc4c(c3)OCO4)CC(=O)N2)cc1C (configuration not stated),0.00748 (inactive)
9,CCN(CC)C(=O)c1sc2nc(-c3cccs3)cc(-c3cccs3)c2c1N,-0.00241 (active)
10,Cc1ccc(-c2nnc(-c3cccc(Br)c3)o2)cc1,0.00652 (inactive)
11,CCCCOc1ccc(C(=O)Nc2ccc(N3CCN(C(C)=O)CC3)cc2)cc1,0.00551 (inactive)
12,COC(=O)c1ccccc1NC(=O)CSc1nnc(-c2ccncc2)o1,0.00541 (inactive)
13,CN(C)C(CN1C(=O)C2CC=CCC2C1=O)c1cn(C)c2ccccc12 (configuration not stated),0.00462 (inactive)
14,CCOc1cc(C2Nc3ccccc3C(=O)N2c2ccccc2OC)ccc1O (configuration not stated),0.0049 (inactive)
15,Cc1cn2c(-c3ccncc3)nnc2s1,0.00508 (inactive)
16,COc1ccc(/C(O)=C2/C(=O)C(=O)N(CCN(C)C)C2c2ccccn2)cc1OC (configuration not stated),0.00535 (inactive)
17,O=C1C2CC=C(Cl)CC2C(=O)N1CNc1ccccn1 (configuration not stated),0.00609 (inactive)
18,N#Cc1nc(COc2ccc(Br)cc2)oc1N1CCCC1,0.00636 (inactive)
19,CCOC(=O)C1CCN(C(C)=C2C(=O)c3ccccc3C2=O)CC1,0.0035 (inactive)
20,CCSc1nnc(NC(=O)C(CC)(C(F)(F)F)C(F)(F)F)s1,0.00559 (inactive)
21,N#CC1=C(N)OC2=C(C(=O)CCC2)C1CCc1ccccc1 (configuration not stated),0.00745 (inactive)
22,CCSc1nc(O)c(C2OC(=O)c3c2ccc(OC)c3OC)c(=O)n1-c1ccccc1 (configuration not stated),0.00691 (inactive)

# Test system: not listed separately
# Assay: inhibitors of larval lipid processing in zebrafish, primary screen, whole organism, PED6 fluorescence, gall bladder and intestine (AID 686;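 active = a full or partial loss of lipid-probe fluorescence in the fish gall bladder, intestine or both, judged by eye; inactive = no fluorescence loss, or compound toxic to the fish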;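 also: larvae 5 to 7 days old with five fish per well; signal comes from phospholipase A2 cleavage of quenched PED6 carried via bile; overnight exposure to compound and PED6 before scoring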)
# Conditions: Zebrafish larvae PED6 lipid processing, fluorescence scoring; screened at 20 µM (by protocol)
# Summary of the method: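 Test system – live zebrafish larvae aged 5-7 days, whole organism · Buffer or medium – E3 fish medium · Reagent – quenched phospholipase substrate PED6, 100 nM final, ingested by larvae · Doses – 20 µM single dose · Incubation – overnight compound and PED6 incubation · Technique – visual fluorescence microscopy scoring of gall bladder, gut · Read-out basis – visual per-well fluorescence inhibition score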
row,SMILES,outcome
1,C=CCSc1nnc2n(CCc3ccccc3)c(=O)c3c4c(sc3n12)COC(C)(C)C4,inactive
2,CCOC(=O)Cc1nnc(Nc2cccc(O)c2)c2ccccc12,inactive
3,CC(NC(=O)NCCCC(=O)O)(C(F)(F)F)C(F)(F)F,inactive
4,CC(NC(=O)Nc1nccs1)(C(F)(F)F)C(F)(F)F,inactive
5,C=C(C)C1Cc2c(C)nn(-c3nc(C)cc(C)n3)c2C1 (configuration not stated),inactive
6,COC(=O)c1cc(Br)c(=O)n(-c2nccs2)c1,inactive
7,Cc1ccc(NC(=O)CSC2=C(C#N)C(c3ccc4c(c3)OCO4)CC(=O)N2)cc1C (configuration not stated),inactive
8,CCN(CC)C(=O)c1sc2nc(-c3cccs3)cc(-c3cccs3)c2c1N,active; no signal in gallbladder and intestine
9,Cc1ccc(-c2nnc(-c3cccc(Br)c3)o2)cc1,inactive
10,CCCCOc1ccc(C(=O)Nc2ccc(N3CCN(C(C)=O)CC3)cc2)cc1,inactive
11,COC(=O)c1ccccc1NC(=O)CSc1nnc(-c2ccncc2)o1,inactive
12,CN(C)C(CN1C(=O)C2CC=CCC2C1=O)c1cn(C)c2ccccc12 (configuration not stated),inactive
13,CCOc1cc(C2Nc3ccccc3C(=O)N2c2ccccc2OC)ccc1O (configuration not stated),inactive
14,Cc1cn2c(-c3ccncc3)nnc2s1,inactive
15,COc1ccc(/C(O)=C2/C(=O)C(=O)N(CCN(C)C)C2c2ccccn2)cc1OC (configuration not stated),inactive
16,O=C1C2CC=C(Cl)CC2C(=O)N1CNc1ccccn1 (configuration not stated),inactive
17,N#Cc1nc(COc2ccc(Br)cc2)oc1N1CCCC1,inactive
18,CCOC(=O)C1CCN(C(C)=C2C(=O)c3ccccc3C2=O)CC1,inactive
19,CCSc1nnc(NC(=O)C(CC)(C(F)(F)F)C(F)(F)F)s1,inactive
20,N#CC1=C(N)OC2=C(C(=O)CCC2)C1CCc1ccccc1 (configuration not stated),inactive
21,CCSc1nc(O)c(C2OC(=O)c3c2ccc(OC)c3OC)c(=O)n1-c1ccccc1 (configuration not stated),inactive

# Test system: not listed separately
# Assay: loss of swimming-algae plug formation – whole organism, Chlamydomonas reinhardtii, WT vs cilia-less mutant, absorbance, 96-well, primary screen (AID 463189);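 also: 0% = wild type cc124 cells in DMSO and 100% = ciliumless bld1 mutant cells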
# Conditions: Chlamydomonas reinhardtii gravitaxis, OD600 absorbance, 2 days; at 10 µM; active compounds read high
row,SMILES,inhibition
1,COc1cc(NS(=O)(=O)c2ccc(N)cc2)nc(OC)n1,20.1% (inactive)
2,C=CCSc1nnc2n(CCc3ccccc3)c(=O)c3c4c(sc3n12)COC(C)(C)C4,28.7% (inactive)
3,COc1c2occc2c(OC)c2c(=O)cc(C)oc12,-3.66% (inactive)
4,CCCn1c(=O)c2[nH]c(C3CCCC3)nc2n(CCC)c1=O,4.71% (inactive) and -9.34% (inactive)
5,CCOC(=O)Cc1nnc(Nc2cccc(O)c2)c2ccccc12,-9.07% (inactive)
6,COc1ccc(C(=O)Cn2c(N3CCCCC3)nc3c2c(=O)n(C)c(=O)n3C)cc1OC,12.6% (inactive)
7,CCn1cc(C(=O)O)c(=O)c2cc(F)c(N3CCNCC3)nc21,-14% (inactive)
8,Cc1ccc(S(=O)(=O)NC(=O)NN2CCCCCC2)cc1,6.39% (inactive) and 32.8% (inactive)
9,Cn1c(/C(C#N)=C/Nc2ccccn2)nc2ccccc21,2.14% (inactive)
10,COc1ccc(CNc2oc(COc3ccccc3Cl)nc2C#N)cc1,31.6% (inactive)
11,CC(NC(=O)NCCCC(=O)O)(C(F)(F)F)C(F)(F)F,11.9% (inactive)
12,CC(NC(=O)Nc1nccs1)(C(F)(F)F)C(F)(F)F,-9.58% (inactive)
13,CCC1CCCCN1c1nc(-c2ccncc2)nc2ccccc12 (configuration not stated),132% (active)
14,C=C(C)C1Cc2c(C)nn(-c3nc(C)cc(C)n3)c2C1 (configuration not stated),51.6% (active)
15,CCCCOc1ccc(CC(=O)NO)cc1,7.46% (inactive)
16,COC(=O)c1cc(Br)c(=O)n(-c2nccs2)c1,6.75% (inactive)
17,Cc1ccc(NC(=O)CSC2=C(C#N)C(c3ccc4c(c3)OCO4)CC(=O)N2)cc1C (configuration not stated),25.6% (inactive)
18,CCN(CC)C(=O)c1sc2nc(-c3cccs3)cc(-c3cccs3)c2c1N,15.5% (inactive)
19,Cc1ccc(-c2nnc(-c3cccc(Br)c3)o2)cc1,8.63% (inactive)
20,CCCCOc1ccc(C(=O)Nc2ccc(N3CCN(C(C)=O)CC3)cc2)cc1,3.64% (inactive)

row,SMILES,inhibition
1,CCN(CC)CCNC(=O)c1ccc(NC(C)=O)cc1,-7.67% (inactive) and -9.65% (inactive)
2,COC(=O)c1ccccc1NC(=O)CSc1nnc(-c2ccncc2)o1,4.81% (inactive)
3,CN(C)C(CN1C(=O)C2CC=CCC2C1=O)c1cn(C)c2ccccc12 (configuration not stated),-7.45% (inactive)
4,CCOc1cc(C2Nc3ccccc3C(=O)N2c2ccccc2OC)ccc1O (configuration not stated),2.2% (inactive)
5,Cc1cn2c(-c3ccncc3)nnc2s1,-0.946% (inactive)
6,COc1ccc(/C(O)=C2/C(=O)C(=O)N(CCN(C)C)C2c2ccccn2)cc1OC (configuration not stated),-0.28% (inactive)
7,Cc1oc2nc(SCCCC(=O)NCCCO)nc(N)c2c1C,0.255% (inactive)
8,C[C@@H]1CCC[C@H](C)N1NC(=O)c1ccc(Cl)c(S(N)(=O)=O)c1,24.4% (inactive)
9,O=C(CCCN1C(=O)c2ccccc2C1=O)N1CCC(c2ccccc2)C1 (configuration not stated),10.2% (inactive)
10,O=C1C2CC=C(Cl)CC2C(=O)N1CNc1ccccn1 (configuration not stated),-11.9% (inactive)
11,COCCNC(=O)c1c(N)n(/N=C/c2cccs2)c2nc3ccccc3nc12,17.7% (inactive)
12,COC(=O)CC1SC(=O)NC1=O (configuration not stated),6.27% (inactive)
13,N#Cc1nc(COc2ccc(Br)cc2)oc1N1CCCC1,-0.7% (inactive)
14,CCOC(=O)C1CCN(C(C)=C2C(=O)c3ccccc3C2=O)CC1,25.7% (inactive)
15,CCSc1nnc(NC(=O)C(CC)(C(F)(F)F)C(F)(F)F)s1,21.1% (inactive)
16,N#CC1=C(N)OC2=C(C(=O)CCC2)C1CCc1ccccc1 (configuration not stated),33.2% (inactive)
17,Cc1cc(OCC(=O)Nc2ccc3oc(-c4ccncc4)nc3c2)ccc1Cl,-0.755% (inactive)
18,CCSc1nc(O)c(C2OC(=O)c3c2ccc(OC)c3OC)c(=O)n1-c1ccccc1 (configuration not stated),-7.19% (inactive)
19,Cc1c(C)c2cc(Cl)c(O)c(CN3CCCCC3)c2oc1=O,20.3% (inactive)
